From ChEMBL document CHEMBL4145691, “Metalloporphyrin-Catalyzed Oxidation of Sunitinib and Pazopanib, Two Anticancer Tyrosine Kinase Inhibitors: Evidence for New Potentially Toxic Metabolites” (J Med Chem, 2018)

How the values were obtained:
[1] = Retention time of the compound in presence of KHSO5 and Mn(III)TDCPP/Cl by UHPLC-MS analysis; assay type: physicochemical
Method in brief: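 Sunitinib oxidation mixture run by UHPLC-MS at 0.4 mL/min and 30 °C. Eluents: 5 mM ammonium formate pH 3.2, and 0.1% formic acid in acetonitrile. Gradient 5→35% B by 3.5 min, held to 5.5 min, then 95% by 6.5 min. ESI+, full scan m/z 200–500 plus MRM.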

[2] = Retention time of the compound in human liver microsomes by UHPLC-MS analysis; assay type: ADME, microsome
Method in brief: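 Human liver microsomes (final 0.5 mg/mL protein) with NADPH regenerating system in 0.1 M phosphate pH 7.4, pre-incubated 5 min at 37 °C. Stopped with acetonitrile, centrifuged, filtered, supernatant analysed by UHPLC-MS (ESI+, full scan/MRM). No-NADPH negative control.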

[3] = Drug level using sunitinib assessed as compound formation in presence of KHSO5 and Mn(III)TDCPP/Cl by NMR and mass spectrometry; assay type: physicochemical
Method in brief: (§1)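 Biomimetic oxidation catalysed by Mn(III)-porphyrin with water-soluble oxygen donor (KHSO5 or MMPP), run in biphasic water/organic medium with a quaternary ammonium salt as phase-transfer catalyst. Products identified by NMR and mass spectrometry.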

[4] = Drug level using pazopanib assessed as compound formation in presence of MMPP and Mn(III)TDCPP/Cl by NMR and mass spectrometry; assay type: physicochemical; method in brief: as §1
[5] = Retention time of the compound in presence of MMPP and Mn(III)TDCPP/Cl by UHPLC-MS analysis; assay type: physicochemical
Method in brief: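 Pazopanib oxidation mixture run by UHPLC-MS at 0.4 mL/min and 30 °C. Eluents: 5 mM ammonium formate pH 3.2, and 0.1% formic acid in acetonitrile. ESI+, full scan m/z 200–520 plus MRM.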

Row | Retention_time [2] [min] | Product formation [3] | Product formation [4] | Retention_time [5] [min] | Compound | also measured
1 | – | – | Active | 3.63 | Cc1ccc(Nc2ncc(Cl)c(N(C)c3ccc4c(C=O)n(C)nc4c3)n2)cc1S(N)(=O)=O | –
2 | – | – | Active | – | CO/N=C/c1c2ccc(N(C)c3ccnc(Nc4ccc(C)c(S(N)(=O)=O)c4)n3)cc2nn1C | Retention time [5]: 2.96 to 3.11 min
3 | 3.54 | – | Active | 3.55 | Cc1ccc(Nc2ncc(Cl)c(N(C)c3ccc4c(C)n(C)nc4c3)n2)cc1S(N)(=O)=O | –
4 | – | Active | – | – | CC[N+]([O-])(CC)CCNC(=O)c1c(C)[nH]c(/C=C2\C(=O)Nc3ccc(F)cc32)c1C | –
5 | 2.84 | – | Active | 2.82 | Cc1ccc(Nc2nccc(N(C)c3ccc4c(C=O)n(C)nc4c3)n2)cc1S(N)(=O)=O | –

Further lines, the compound ahead of its results:

Row | Compound | Retention_time [2] [min] | Product formation [3] | Product formation [4] | Retention_time [5] [min] | also measured
6 | CCN(CC)CCNC(=O)c1c(CO)[nH]c(/C=C2\C(=O)Nc3ccc(F)cc32)c1C | 4.36 | Active | – | – | Retention_time [1]: 4.36 min
7 | CCN(CC)CCNC(=O)c1c(/C=N/OC)[nH]c(/C=C2\C(=O)Nc3ccc(F)cc32)c1C | 4.74 | – | – | – | Retention_time [1]: 4.77 min
8 | CCN(CC)CCNC(=O)c1c(COC)[nH]c(/C=C2\C(=O)Nc3ccc(F)cc32)c1C | – | Active | – | – | Retention time [1]: 4.56 min
9 | Cc1ccc(Nc2ncc(Cl)c(N(C)c3ccc4c(CO)n(C)nc4c3)n2)cc1S(N)(=O)=O | – | – | Active | 3.32 | –
10 | CCN(CC)CCNC(=O)c1c(C=O)[nH]c(/C=C2\C(=O)Nc3ccc(F)cc32)c1C | 4.36 | Active | – | – | Retention_time [1]: 4.36 min
11 | Cc1ccc(Nc2nccc(N(C)c3ccc4c(CO)n(C)nc4c3)n2)cc1S(N)(=O)=O | – | – | Active | 2.56 | –
12 | CC(=O)OCc1c2ccc(N(C)c3ccnc(Nc4ccc(C)c(S(N)(=O)=O)c4)n3)cc2nn1C | – | – | Active | – | –
